Molecules are shown by their SMILES. Screen size: about 310,000 compounds; about 2,800 (0.9%) were called active.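 The calls were made as follows: active = B-score of the integrated calcium signal more than 4 SD below the library mean, with starting fluorescence not abnormally high; inactive = the rest.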 This excerpt belongs to a sample that is enriched for actives.

The nature of this experiment: RGS4 potentiators or activators, primary screen, cell-based, HEK293 M3R inducible RGS4, calcium flux (AID 463111).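 As to B-score: negative B-score means reduced calcium response which marks RGS4 activation or potentiation.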 The conditions noted are these: HEK293 M3R/inducible RGS4, carbachol calcium flux Fluo4, at 10 µM; active compounds read low. The method in brief: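 Reagent: ECmax carbachol challenge; Test system: M3R-expressing HEK293 line, RGS4 induced by doxycycline; Schedule: overnight RGS4 induction, 30 min dye load 37 °C, 20 min compound RT; Detection: calcium dye Fluo4 fluorescence; Read-out: Agonist-evoked peak-minus-minimum fluorescence over baseline, integrated ratio, B score.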
`CCC(C)c1ccc(NC(=S)NCc2ccccn2)cc1` (centres undefined): the B-score entry was “inactive”. For `O=C(/C=C/c1ccc(F)cc1)Nc1cccc(S(=O)(=O)Nc2cccc(C(F)(F)F)c2)c1`, the B-score entry is “inactive”. Under `O=C(Nc1ccccc1C(=O)Nc1ccncc1)c1ccc([N+](=O)[O-])cc1` stands “inactive”. With `Cc1cc(C)c(NC(=O)C[N+](C)(C)CC(O)COc2cccc3ccccc23)c(C)c1` (centres undefined) the entry was “inactive”; with `Cc1cccc(C)c1NC(=O)CNC(=O)c1c(C)nn(-c2ccccc2)c1C`, “inactive”; with `O=C(CSc1ncccn1)N1CCCC1`, “inactive”. With `COc1ccc(/C=C(\C#N)c2c[nH]c3ccccc23)cc1` the figure was -9.16 (active); with `CN(C)C(=O)Cn1c(=O)n(S(=O)(=O)c2ccccc2)c2ccccc21`, “inactive”.

On to `CN(C)CCOC(=O)C(c1ccccc1)C1(O)CCCC1` (centres undefined), for which the B-score result is “inactive”. With `Cc1cc(C(=O)OCC(=O)Nc2ccc(F)c(F)c2)c(C)o1` the entry was “inactive”; with `Cc1ccccc1-c1nc(CS(=O)(=O)CC(=O)NC(C)c2ccccc2)c(C)o1` (centres undefined), “inactive”; with `Cc1ccnc(SCCn2c(N(C)Cc3ccccc3)nc3c2c(=O)n(C)c(=O)n3C)n1`, -7.93 (active). Under `C[C@@H](C(=O)N1CCNCC1)n1cc(CCC(=O)O)nn1` stands “inactive”. Under `CC(=O)C1C(c2ccc(Cl)cc2)c2c(n[nH]c2C)CC1(C)O` (centres undefined) stands “inactive”.

For `CCOc1ccc(C(CC(=O)O)NC(=O)Cc2ccccc2)cc1OC` (centres undefined), the B-score entry was “inactive”.

Consider `CCS(=O)(=O)C1=NSC2=NC(=O)/C(=C\c3ccc(OS(=O)(=O)c4ccccc4)cc3)C(=N)N21`, for which the B-score entry was “inactive”. `CC(C)N(Cc1ccccc1)C(=O)COC(=O)c1ccccc1SCC(=O)N1CCCC1`: the B-score was -8.67 (active). Regarding `CN(C)CCOCCOc1ccc(Cl)c2ccccc12`, the B-score entry was “inactive”.

As for `CN(C)CCOC1c2ccccc2-c2ccccc21`, the B-score entry is “inactive”. As for `O=C(/C=C/c1ccc([N+](=O)[O-])o1)NNC(=O)c1ccc(F)cc1`, the B-score result is “inactive”. Under `CC(C)(C)c1ccc(C(=O)N2CCN(CCNC(=O)C(=O)Nc3ccc(F)cc3)CC2)cc1` stands “inactive”. With `COc1ccc(N2CCN(S(=O)(=O)c3ccc4c(c3)N(C(C)=O)CCO4)CC2)cc1` the entry was “inactive”; with `Cc1cc(NC(=O)CCN2CCN(Cc3ccccc3)CC2)ccc1Br`, “inactive”. With `Cc1ccccc1C(OCCN(C)C)C1CCCCC1` (centres undefined) the figure was -8.62 (active); with `COC(=O)c1cc2occc2n1Cc1nc(-c2ccccc2C)oc1C`, -7.3 (active); with `Cc1onc(C(=O)NN)c1C(=O)N1CCN(C(c2ccccc2)c2ccccc2)CC1`, “inactive”.

In the case of `COc1ccccc1C(CNC(=O)c1cccc(NS(=O)(=O)c2ccc(Br)cc2)c1)N(C)C` (centres undefined), the B-score was -8.15 (active). With `COc1cccc(/C=N/Nc2ncc(C(F)(F)F)cc2Cl)c1O` the entry was “inactive”; with `CN(C)C(CNC(=O)c1cccc(S(=O)(=O)Nc2ccc(Br)cc2)c1)c1ccco1` (centres undefined), “inactive”; with `Cc1cccc2sc(N(CCCN(C)C)C(=O)CCS(=O)(=O)c3ccccc3)nc12`, -8.92 (active). With `O=C(CN1C(=O)c2cccnc2Oc2ccc(Cl)cc21)NCCc1ccccc1` the entry was “inactive”. As to `O=[N+]([O-])c1ccccc1OCCCCN1CCCCC1`, the B-score result was “inactive”. On to `CCOc1ccccc1NC(=O)Cn1ncc2ccc([N+](=O)[O-])cc21`, for which the B-score result was “inactive”. With `CN(C)C(=O)c1nc2ccc(Cl)cn2c1CNCc1cccc(OC(F)(F)F)c1` the entry was “inactive”. With `COc1ccc(/C=C2/SC(=O)N(CCCCCC(=O)Nc3ccccc3C(=O)O)C2=S)cc1`, the B-score entry is “inactive”. Turning to `CCC(=O)N1CCCc2ccccc21`, the B-score entry is “inactive”. With `CCS(=O)(=O)Nc1ccc(C2=NN(C(C)=O)C(c3cccs3)C2)cc1` (centres undefined) the entry was “inactive”; with `Cc1cc(C)c2nc3nc(C)cc(C)c3c(N)c2c1`, -7.22 (active). For the compound `COc1ccc(CCN(C)C(=O)C2CCCN(Cc3ccc(OC)c(OC)c3)C2)cc1OC` (centres undefined), the B-score result is “inactive”. Turning to `Cc1cnc(C(=O)OCc2c(C)cc(C(C)(C)C)cc2C)cn1`, the B-score result was “inactive”. For `Cn1c2ccccc2c2c(C(=O)N3CCN(c4ccc(F)cc4)CC3)cn(C3CCCC3)c(=O)c21`, the B-score was -7.18 (active).

On to `Cn1nnnc1SCC(=O)Nc1nc2ccccc2s1`, for which the B-score is -7.23 (active).

As for `CC1(C)CC(=O)C=C(N2CCOCC2)C1`, the B-score entry was “inactive”. Under `Cc1ccc(C)c(N2CCN(C(=O)CCCCn3c(=O)[nH]c4ccccc4c3=O)CC2)c1` stands “inactive”; under `CCc1ccc(C(=O)OCC(=O)NCC(F)(F)F)cc1`, “inactive”; under `CCN1C(=O)/C(=C2/Sc3ccccc3N2CCCS(=O)(=O)O)SC1=S`, “inactive”. Under `COc1ccc(C(=O)/C=C/c2ccc(-c3ccccc3)cc2)cc1CSCC(=O)O` stands -7.93 (active); under `CN(C)S(=O)(=O)c1cccc(-c2nn(-c3ccccc3)cc2/C=C2\SC(=S)N(CC(=O)O)C2=O)c1`, “inactive”. Under `COc1cccc(/C=N/Nc2cc(C)nc(-c3ccccc3O)n2)c1O` stands -11.4 (active); under `CCOC(=O)C1C(c2ccc(OC)c(OC)c2)c2c([nH][nH]c2=O)CC1(C)O` (centres undefined), “inactive”; under `COc1cc(Cl)ccc1OCc1cc(C(=O)N2CC[C@@H]3CCCC[C@H]3C2)no1`, “inactive”.

On to `O=C(c1ccccc1F)N1CCN(S(=O)(=O)c2ccc(Br)cc2)CC1`, for which the B-score entry is “inactive”. `COc1ccc(CNC(=O)C(c2ccc(O)cc2)N(Cc2ccco2)C(=O)c2snc(C(N)=O)c2N)cc1` (centres undefined): the B-score entry is “inactive”. For the compound `C=CS(=O)c1sc(Cl)c(N2CCOCC2)c1[N+](=O)[O-]` (centres undefined), the B-score result was “inactive”. Under `Cc1ccc(NC(=O)c2sccc2C)cc1[N+](=O)[O-]` stands “inactive”; under `COc1ccc(-c2csc3ncnc(N4CCN(S(=O)(=O)c5cccc(F)c5)CC4)c23)cc1`, -7.35 (active). Regarding `COc1ccccc1NC(=O)CCCc1c[nH]c2ccccc12`, the B-score result was “inactive”. With `CCCCOc1ccc(CSC(=N)N)cc1[N+](=O)[O-]` the figure was -7.06 (active). With `CCCOc1ccc(Cn2ccnc2)cc1[N+](=O)[O-]` the entry was “inactive”.
